Data published in ChEMBL document CHEMBL2385063, “Identification of 2-(2-(1-naphthoyl)-8-fluoro-3,4-dihydro-1H-pyrido[4,3-b]indol-5(2H)-yl)acetic acid (setipiprant/ACT-129968), a potent, selective, and orally bioavailable chemoattractant receptor-homologous molecule expressed on Th2 cells (CRTH2) antagonist” (J Med Chem, 2013).

Tests used:
CYP3A4 = CYP3A4 (Homo sapiens, UniProt P08684); assay: Inhibition of CYP3A4 in human liver microsomes assessed as midazolam-1'-hydroxylation by LC-MS/MS analysis; format: ADME, Microsome; conditions: human, liver microsomes, probe midazolam (1'-hydroxylation)
[1] = Oral bioavailability in Wistar rat at 2 mg/kg; format: ADME, organism-based; conditions: in vivo
How it was run: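 Male Wistar rats, three animals per experiment, given iv (0.2, 1 or 2 mg/kg) and po (2 or 10 mg/kg) doses as solutions; AUC0-last, plasma clearance, half-life and oral bioavailability derived.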

Sequence of CYP3A4 (P08684 whole entry): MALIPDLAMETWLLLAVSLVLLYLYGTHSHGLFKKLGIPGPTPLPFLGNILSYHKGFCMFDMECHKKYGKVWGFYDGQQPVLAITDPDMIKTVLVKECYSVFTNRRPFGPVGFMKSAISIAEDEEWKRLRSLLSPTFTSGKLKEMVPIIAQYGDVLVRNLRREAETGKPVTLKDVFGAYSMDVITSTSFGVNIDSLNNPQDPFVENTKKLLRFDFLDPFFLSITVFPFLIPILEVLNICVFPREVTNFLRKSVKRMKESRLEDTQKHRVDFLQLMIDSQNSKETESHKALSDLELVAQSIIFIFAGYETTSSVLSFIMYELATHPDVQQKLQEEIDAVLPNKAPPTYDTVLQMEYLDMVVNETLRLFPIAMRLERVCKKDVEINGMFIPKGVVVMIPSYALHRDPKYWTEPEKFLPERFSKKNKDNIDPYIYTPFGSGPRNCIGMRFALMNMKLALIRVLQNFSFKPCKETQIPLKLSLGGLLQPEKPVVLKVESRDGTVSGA

| IC50 (CYP3A4) | bioavailability [1] | SMILES |
| --- | --- | --- |
| > 50 µM |  | O=C(O)Cn1c2c(c3ccccc31)CN(C(=O)c1ccccc1)CC2 |
|  | 2% | O=C(O)Cn1c2c(c3cc(F)ccc31)CN(C(=O)Cc1c[nH]c3ccccc13)CC2 |
